Assay results from ChEMBL document CHEMBL3044653, “Synthesis and herbicidal activity of 2-(substituted phenoxyacetoxy)alkyl-5,5-dimethyl-1,3,2-dioxaphosphinan-2-one” (J Agric Food Chem, 2012).

Experiments:
Digitaria sanguinalis [1] = experiment: Post-emergence herbicidal activity against Digitaria sanguinalis (hairy crabgrass) assessed as inhibition at 150 g/hectare treated at one-leaf stage by green house assay; assay type: functional
In short: (§1)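 Monocot weeds were sprayed postemergence in the greenhouse at the one-leaf stage with diluted formulation solutions. Primary dose was 150 g ai/ha, with follow-up doses of 75 and 37.5 g ai/ha for selected compounds. Activity is scored as percent herbicidal damage compared with an untreated control.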

Chenopodium album [2] = experiment: Post-emergence herbicidal activity against Chenopodium album assessed as inhibition at 75 g/hectare by green house assay; assay type: functional
Echinochloa crus-galli [3] = experiment: Post-emergence herbicidal activity against Echinochloa crus-galli (barnyard grass) assessed as inhibition at 75 g/hectare treated at one-leaf stage by green house assay; assay type: functional; in short: as §1
Triticum aestivum = experiment: Toxicity in Triticum aestivum (wheat) plant assessed as inhibition at 150 g/hectare; assay type: organism-based; conditions: in vivo
In short: (§2)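 For crop selectivity, conventional crop varieties were planted in 12 cm diameter plots and given a postemergence treatment at 150 g ai/ha. Injury was scored as percent inhibition, with 0–10% classed as safe to the crop.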

Pontederia vaginalis [4] = experiment: Post-emergence herbicidal activity against Monochoria vaginalis assessed as inhibition at 150 g/hectare by green house assay; assay type: functional
Abutilon theophrasti = experiment: Post-emergence herbicidal activity against Abutilon theophrasti (velvetleaf) assessed as inhibition at 150 g/hectare treated at two-leaf stage by green house assay; assay type: functional
In short: (§3)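 Greenhouse postemergence spray of diluted formulation solutions onto broadleaf weeds at the two-leaf stage. Primary screen at 150 g ai/ha, with selected compounds retested at 75 and 37.5 g ai/ha. Abutilon was tested at 150 g ai/ha only. Read-out is percent herbicidal damage relative to an untreated control.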

Eclipta prostrata [5] = experiment: Post-emergence herbicidal activity against Eclipta prostrata assessed as inhibition at 150 g/hectare treated at two-leaf stage by green house assay; assay type: functional; in short: as §3
Echinochloa crus-galli [6] = experiment: Post-emergence herbicidal activity against Echinochloa crus-galli (barnyard grass) assessed as inhibition at 37.5 g/hectare treated at one-leaf stage by green house assay; assay type: functional; in short: as §1
Brassica juncea [7] = experiment: Post-emergence herbicidal activity against Brassica juncea assessed as inhibition at 150 g/hectare treated at two-leaf stage by green house assay; assay type: functional; in short: as §3
Ammannia baccifera [8] = experiment: Post-emergence herbicidal activity against Ammannia baccifera assessed as inhibition at 150 g/hectare by green house assay; assay type: functional
Oryza sativa = experiment: Toxicity in Oryza sativa (rice) plant assessed as inhibition at 150 g/hectare; assay type: organism-based; conditions: in vivo; in short: as §2
Setaria viridis [9] = experiment: Post-emergence herbicidal activity against Setaria viridis (green foxtail) assessed as inhibition at 75 g/hectare treated at one-leaf stage by green house assay; assay type: functional; in short: as §1
[10] = test system: Brassica rapa subsp. chinensis; experiment: Post-emergence herbicidal activity against Brassica rapa subsp. chinensis assessed as inhibition at 75 g/hectare by green house assay; assay type: functional
Amaranthus retroflexus [11] = experiment: Post-emergence herbicidal activity against Amaranthus retroflexus assessed as inhibition at 150 g/hectare treated at two-leaf stage by green house assay; assay type: functional; in short: as §3
Echinochloa crus-galli [12] = experiment: Post-emergence herbicidal activity against Echinochloa crus-galli (barnyard grass) assessed as inhibition at 150 g/hectare treated at one-leaf stage by green house assay; assay type: functional; in short: as §1
Zea mays = experiment: Toxicity in Zea mays (maize) plant assessed as inhibition at 150 g/hectare; assay type: organism-based; conditions: in vivo; in short: as §2
Setaria viridis [13] = experiment: Post-emergence herbicidal activity against Setaria viridis (green foxtail) assessed as inhibition at 37.5 g/hectare treated at one-leaf stage by green house assay; assay type: functional; in short: as §1
Brassica juncea [14] = experiment: Post-emergence herbicidal activity against Brassica juncea assessed as inhibition at 150 g/hectare by green house assay; assay type: functional
Chenopodium album [15] = experiment: Post-emergence herbicidal activity against Chenopodium album assessed as inhibition at 150 g/hectare by green house assay; assay type: functional
Amaranthus retroflexus [16] = experiment: Post-emergence herbicidal activity against Amaranthus retroflexus assessed as inhibition at 150 g/hectare by green house assay; assay type: functional
Radish [17] = experiment: Post-emergence herbicidal activity against Raphanus sativus (radish) assessed as inhibition at 75 g/hectare by green house assay; assay type: functional
[18] = test system: Brassica rapa subsp. chinensis; experiment: Post-emergence herbicidal activity against Brassica rapa subsp. chinensis assessed as inhibition at 150 g/hectare by green house assay; assay type: functional
Glycine max = experiment: Toxicity in Glycine max (soybean) plant assessed as inhibition at 150 g/hectare; assay type: organism-based; conditions: in vivo; in short: as §2
Brassica juncea [19] = experiment: Post-emergence herbicidal activity against Brassica juncea assessed as inhibition at 75 g/hectare by green house assay; assay type: functional
Amaranthus retroflexus [20] = experiment: Post-emergence herbicidal activity against Amaranthus retroflexus assessed as inhibition at 37.5 g/hectare treated at two-leaf stage by green house assay; assay type: functional; in short: as §3
Brassica napus = experiment: Toxicity in Brassica napus (oilseed rape) assessed as inhibition at 150 g/hectare; assay type: functional; in short: as §2
Eclipta prostrata [21] = experiment: Post-emergence herbicidal activity against Eclipta prostrata assessed as inhibition at 37.5 g/hectare treated at two-leaf stage by green house assay; assay type: functional; in short: as §3
Brassica juncea [22] = experiment: Post-emergence herbicidal activity against Brassica juncea assessed as inhibition at 75 g/hectare treated at two-leaf stage by green house assay; assay type: functional; in short: as §3
Ipomoea nil [23] = experiment: Post-emergence herbicidal activity against Ipomoea nil (Japanese morning glory) assessed as inhibition at 75 g/hectare by green house assay; assay type: functional
Ipomoea nil [24] = experiment: Post-emergence herbicidal activity against Ipomoea nil (Japanese morning glory) assessed as inhibition at 150 g/hectare by green house assay; assay type: functional
Amaranthus retroflexus [25] = experiment: Post-emergence herbicidal activity against Amaranthus retroflexus assessed as inhibition at 75 g/hectare by green house assay; assay type: functional
Brassica juncea [26] = experiment: Post-emergence herbicidal activity against Brassica juncea assessed as inhibition at 37.5 g/hectare treated at two-leaf stage by green house assay; assay type: functional; in short: as §3
Radish [27] = experiment: Post-emergence herbicidal activity against Raphanus sativus (radish) assessed as inhibition at 150 g/hectare by green house assay; assay type: functional
Setaria viridis [28] = experiment: Post-emergence herbicidal activity against Setaria viridis (green foxtail) assessed as inhibition at 150 g/hectare treated at one-leaf stage by green house assay; assay type: functional; in short: as §1
Digitaria sanguinalis [29] = experiment: Post-emergence herbicidal activity against Digitaria sanguinalis (hairy crabgrass) assessed as inhibition at 75 g/hectare treated at one-leaf stage by green house assay; assay type: functional; in short: as §1
Gossypium hirsutum = experiment: Toxicity in Gossypium hirsutum (cotton) plant assessed as inhibition at 150 g/hectare; assay type: organism-based; conditions: in vivo; in short: as §2
Amaranthus retroflexus [30] = experiment: Post-emergence herbicidal activity against Amaranthus retroflexus assessed as inhibition at 75 g/hectare treated at two-leaf stage by green house assay; assay type: functional; in short: as §3
Digitaria sanguinalis [31] = experiment: Post-emergence herbicidal activity against Digitaria sanguinalis (hairy crabgrass) assessed as inhibition at 37.5 g/hectare treated at one-leaf stage by green house assay; assay type: functional; in short: as §1
Pontederia vaginalis [32] = experiment: Post-emergence herbicidal activity against Monochoria vaginalis assessed as inhibition at 75 g/hectare by green house assay; assay type: functional
Eclipta prostrata [33] = experiment: Post-emergence herbicidal activity against Eclipta prostrata assessed as inhibition at 75 g/hectare treated at two-leaf stage by green house assay; assay type: functional; in short: as §3
Ammannia baccifera [34] = experiment: Post-emergence herbicidal activity against Ammannia baccifera assessed as inhibition at 75 g/hectare by green house assay; assay type: functional

Cc1cc(Cl)ccc1OCC(=O)OC(C)P1(=O)OCC(C)(C)CO1 (stereo unspecified)
inhibition at 150 g/ha (Digitaria sanguinalis [1]): 0%
inhibition at 75 g/ha (Chenopodium album [2]): 70%
inhibition at 75 g/ha (Echinochloa crus-galli [3]): 0%
inhibition (INH) (Triticum aestivum): 0%
inhibition at 150 g/ha (Pontederia vaginalis [4]): 100%
inhibition at 150 g/ha (Abutilon theophrasti): 100%
inhibition at 150 g/ha (Eclipta prostrata [5]): 90%
inhibition at 37.5 g/ha (Echinochloa crus-galli [6]): 0%
inhibition at 150 g/ha (Brassica juncea [7]): 100%
inhibition at 150 g/ha (Ammannia baccifera [8]): 100%
inhibition (INH) (Oryza sativa): 10%
inhibition at 75 g/ha (Setaria viridis [9]): 0%
inhibition at 75 g/ha [10]: 70%
inhibition at 150 g/ha (Amaranthus retroflexus [11]): 100%
inhibition at 150 g/ha (Echinochloa crus-galli [12]): 30%
inhibition (INH) (Zea mays): 0%
inhibition at 37.5 g/ha (Setaria viridis [13]): 0%
inhibition at 150 g/ha (Brassica juncea [14]): 100%
inhibition at 150 g/ha (Chenopodium album [15]): 75%
inhibition at 150 g/ha (Amaranthus retroflexus [16]): 100%
inhibition at 75 g/ha (Radish [17]): 80%
inhibition at 150 g/ha [18]: 80%
inhibition (INH) (Glycine max): 20%
inhibition at 75 g/ha (Brassica juncea [19]): 100%
inhibition at 37.5 g/ha (Amaranthus retroflexus [20]): 80%
inhibition at 150 g/ha (Brassica napus): 40%
inhibition at 37.5 g/ha (Eclipta prostrata [21]): 80%
inhibition at 75 g/ha (Brassica juncea [22]): 100%
inhibition at 75 g/ha (Ipomoea nil [23]): 100%
inhibition at 150 g/ha (Ipomoea nil [24]): 100%
inhibition at 75 g/ha (Amaranthus retroflexus [25]): 100%
inhibition at 37.5 g/ha (Brassica juncea [26]): 80%
inhibition at 150 g/ha (Radish [27]): 80%
inhibition at 150 g/ha (Setaria viridis [28]): 0%
inhibition at 75 g/ha (Digitaria sanguinalis [29]): 0%
inhibition (INH) (Gossypium hirsutum): 20%
inhibition at 75 g/ha (Amaranthus retroflexus [30]): 100%
inhibition at 37.5 g/ha (Digitaria sanguinalis [31]): 0%
inhibition at 75 g/ha (Pontederia vaginalis [32]): 100%
inhibition at 75 g/ha (Eclipta prostrata [33]): 85%
inhibition at 75 g/ha (Ammannia baccifera [34]): 100%

CC1(C)COP(=O)(C(OC(=O)COc2ccc(Cl)cc2Cl)c2ccc(Cl)cc2)OC1 (stereo unspecified)
inhibition at 150 g/ha (Digitaria sanguinalis [1]): 0%
inhibition at 75 g/ha (Echinochloa crus-galli [3]): 0%
inhibition (INH) (Triticum aestivum): 0%
inhibition at 150 g/ha (Abutilon theophrasti): 90%
inhibition at 150 g/ha (Eclipta prostrata [5]): 70%
inhibition at 37.5 g/ha (Echinochloa crus-galli [6]): 0%
inhibition at 150 g/ha (Brassica juncea [7]): 98%
inhibition (INH) (Oryza sativa): 10%
inhibition at 75 g/ha (Setaria viridis [9]): 0%
inhibition at 150 g/ha (Amaranthus retroflexus [11]): 80%
inhibition at 150 g/ha (Echinochloa crus-galli [12]): 0%
inhibition (INH) (Zea mays): 0%
inhibition at 37.5 g/ha (Setaria viridis [13]): 0%
inhibition (INH) (Glycine max): 20%
inhibition at 37.5 g/ha (Amaranthus retroflexus [20]): 30%
inhibition at 150 g/ha (Brassica napus): 40%
inhibition at 37.5 g/ha (Eclipta prostrata [21]): 0%
inhibition at 75 g/ha (Brassica juncea [22]): 90%
inhibition at 37.5 g/ha (Brassica juncea [26]): 80%
inhibition at 150 g/ha (Setaria viridis [28]): 0%
inhibition at 75 g/ha (Digitaria sanguinalis [29]): 0%
inhibition (INH) (Gossypium hirsutum): 20%
inhibition at 75 g/ha (Amaranthus retroflexus [30]): 50%
inhibition at 37.5 g/ha (Digitaria sanguinalis [31]): 0%
inhibition at 75 g/ha (Eclipta prostrata [33]): 0%
